# Measurements taken from article PMC5743405 (International Journal of Oncology, 2017).
# Experiments:
# ADRB2 = assay: PathHunter β-arrestin; format: cell-based; conditions: 6 μM
# How it was run: (§1)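 β-Arrestin recruitment assay: the enzyme acceptor is fused to β-arrestin and the ED fragment to the GPCR. Recruitment restores β-galactosidase, read by chemiluminescence. % activity = 100% × (test − vehicle)/(max control ligand − vehicle). % inhibition = 100% × (1 − (test − vehicle)/(EC80 control − vehicle)). An agonist hit needs >30% activity and RLU > baseline + 3×SD. An antagonist hit needs >35% inhibition and RLU < EC80 RLU − 3×SD.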
# nuclear receptor = assay: PathHunter NHR assays, nhrMAX panel, antagonist mode; format: cell-based; conditions: summary of Table IV
# How it was run: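 Enzyme fragment complementation: NHR nuclear recruitment of a co-activator peptide fusion restores β-galactosidase, read by chemiluminescence. Test compound preincubated 1 h before agonist challenge. % inhibition = 100 × (1 − (test − vehicle RLU)/(EC80 control − vehicle RLU)). Hit requires >35% inhibition and mean RLU below EC80 RLU − 3 × EC80 SD.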
# CNR1 = assay: PathHunter β-arrestin; format: cell-based; conditions: antagonist mode, 6 μM
# How it was run: (§2)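 Engineered cells express the receptor fused to one β-galactosidase fragment (ED) and β-arrestin fused to the complementing fragment (EA). Receptor activation recruits β-arrestin, which restores enzyme activity, and this is read by chemiluminescence (RLU). Agonist % activity is 100% × (test − vehicle)/(maximal control ligand − vehicle). Antagonist mode is challenged with an EC80 control agonist, and % inhibition is 100% × (1 − (test − vehicle)/(EC80 − vehicle)). Hits require >30% activity or >35% inhibition, plus a 3×SD RLU margin.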
# CCKBR = assay: PathHunter β-arrestin; format: cell-based; conditions: antagonist mode, 6 μM
# How it was run: as §1
# MTNR1A = assay: PathHunter β-arrestin; format: cell-based; conditions: 6 μM
# How it was run: (§3)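 Vendor-run (DiscoveRx) PathHunter enzyme fragment complementation. β-Arrestin carries the EA fragment and the receptor carries ED; recruitment restores β-gal activity, read by chemiluminescence (RLU). Agonist % activity = vehicle-subtracted RLU relative to max control ligand (gpcrMAX) or to vehicle (orphanMAX). Antagonist % inhibition = 100% × (1 − vehicle-subtracted sample RLU / vehicle-subtracted EC80 agonist control RLU).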
# TACR3 = assay: PathHunter β-arrestin; format: cell-based; conditions: antagonist mode, 6 μM
# SSTR1 = assay: PathHunter β-arrestin; format: cell-based; conditions: agonist mode, 6 μM
# CHRM3 = assay: PathHunter β-arrestin; format: cell-based; conditions: 6 μM
# How it was run: as §2
# HRH1 = assay: PathHunter β-arrestin; format: cell-based; conditions: agonist mode, 6 μM
# How it was run: as §3
# MCHR2 = assay: PathHunter β-arrestin; format: cell-based; conditions: 6 μM
# How it was run: as §3
# C5L2 = assay: PathHunter β-arrestin; format: cell-based; conditions: antagonist mode, 6 μM
# How it was run: as §1
# CALCRL-RAMP3 = assay: PathHunter β-arrestin; format: cell-based; conditions: antagonist mode, 6 μM
# How it was run: as §1
# TLR6 = assay: RT2 qPCR primer assay, JJ012 cells; format: cell-based, human
# How it was run: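 RNA was extracted, checked by spectrophotometry and reverse-transcribed. Custom RT2 SYBR-Green primer assays were run on three samples in technical triplicate. Ct was normalised to mean GAPDH/ACTB, ΔΔCt taken versus control, and fold change = 2^−ΔΔCt.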
# ADRA2C = assay: PathHunter β-arrestin; format: cell-based; conditions: antagonist mode, 6 μM
# How it was run: as §1
# AVPR1B = assay: PathHunter β-arrestin; format: cell-based; conditions: antagonist mode, 6 μM
# How it was run: as §1
# FPR1 = assay: PathHunter β-arrestin; format: cell-based; conditions: antagonist mode, 6 μM
# How it was run: as §2
# FPRL1 = assay: PathHunter β-arrestin; format: cell-based; conditions: antagonist mode, 6 μM
# How it was run: as §2
# VIPR2 = assay: PathHunter β-arrestin; format: cell-based; conditions: 6 μM
# How it was run: (§4)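 β-Arrestin recruitment to GPCR read by β-galactosidase fragment complementation and chemiluminescence. Agonist: % = 100 × (test − vehicle)/(max control ligand − vehicle), hit at >30% and RLU > baseline + 3 SD. Antagonist, against EC80 agonist: % inhibition = 100 × (1 − (test − vehicle)/(EC80 − vehicle)), hit at >35% and RLU < EC80 − 3 SD.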
# MC4R = assay: PathHunter β-arrestin; format: cell-based; conditions: 6 μM
# How it was run: as §3
# HTR2A = assay: PathHunter β-arrestin; format: cell-based; conditions: 6 μM
# How it was run: as §3
# CCR9 = assay: PathHunter β-arrestin; format: cell-based; conditions: 6 μM
# How it was run: as §2
# BRS3 = assay: PathHunter β-arrestin; format: cell-based; conditions: antagonist mode, 6 μM
# How it was run: as §1
# CCR2 = assay: PathHunter β-arrestin; format: cell-based; conditions: antagonist mode, 6 μM
# How it was run: as §1
# CCR7 = assay: PathHunter β-arrestin; format: cell-based; conditions: 6 μM
# How it was run: as §2
# GALR2 = assay: PathHunter β-arrestin; format: cell-based; conditions: agonist mode, 6 μM
# How it was run: as §2
# CRHR1 = assay: PathHunter β-arrestin; format: cell-based; conditions: 6 μM
# How it was run: as §2
# VIPR1 = assay: PathHunter β-arrestin; format: cell-based; conditions: antagonist mode, 6 μM
# PROKR1 = assay: PathHunter β-arrestin; format: cell-based; conditions: 6 μM
# How it was run: as §4
# UTR2 = assay: PathHunter β-arrestin; format: cell-based; conditions: 6 μM
# How it was run: as §4
# CCR4 = assay: PathHunter β-arrestin; format: cell-based; conditions: antagonist mode, 6 μM
# How it was run: as §2
# [1] = tested on: tumor suppressor miRNAs and onco-miRNAs; conditions: JJ012 cell line; ref [7]; cited from earlier work
# P2RY4 = assay: PathHunter β-arrestin; format: cell-based; conditions: agonist mode, 6 μM
# GLP2R = assay: PathHunter β-arrestin; format: cell-based; conditions: agonist mode, 6 μM
# How it was run: as §3
substance,measurement,setting,value
Proline rich polypeptide 1 [PRP-1],% Activity,ADRB2; agonist mode,3%
same,% Inhibition,ADRB2; antagonist mode,−3%
same,nuclear receptor antagonism,nuclear receptor,neither that this peptide was agonist for orphan receptors (Table III) or agonist/antagonist for nuclear receptor
same,% Inhibition,CNR1,2%
same,% Inhibition,CCKBR,−3%
same,% Activity,MTNR1A; agonist mode,2%
same,% Inhibition,MTNR1A; antagonist mode,−9%
same,% Inhibition,TACR3,−1%
same,% Activity,SSTR1,−3%
same,% Activity,CHRM3; agonist mode,2%
same,% Inhibition,CHRM3; antagonist mode,−6%
same,% Activity,HRH1,1%
same,% Activity,MCHR2; agonist mode,1%
same,% Inhibition,MCHR2; antagonist mode,−3%
same,% Inhibition,C5L2,−5%
same,% Inhibition,CALCRL-RAMP3,1%
same,gene expression,"TLR6; 1 μg/ml PRP-1, heat map, vs nontreated control, technical triplicates",high expression
same,fold change (∆Ct),TLR6; qRT-PCR,did not report significant fold change
same,% Inhibition,ADRA2C,−4%
same,% Inhibition,AVPR1B,−2%
same,% Inhibition,FPR1,−4%
same,% Inhibition,FPRL1,−2%
same,% Activity,VIPR2; agonist mode,1%
same,% Inhibition,VIPR2; antagonist mode,−3%
same,% Activity,MC4R; agonist mode,−1%
same,% Inhibition,MC4R; antagonist mode,−6%
same,% Activity,HTR2A; agonist mode,1%
same,% Inhibition,HTR2A; antagonist mode,−5%
same,% Activity,CCR9; agonist mode,1%
same,% Inhibition,CCR9; antagonist mode,−6%
same,% Inhibition,BRS3,4%
same,% Inhibition,CCR2,−3%
same,% Activity,CCR7; agonist mode,1%
same,% Inhibition,CCR7; antagonist mode,−2%
same,% Activity,GALR2,1%
same,% Activity,CRHR1; agonist mode,1%
same,% Inhibition,CRHR1; antagonist mode,1%
same,% Inhibition,VIPR1,−9%
same,% Activity,PROKR1; agonist mode,2%
same,% Inhibition,PROKR1; antagonist mode,−2%
same,% Activity,UTR2; agonist mode,3%
same,% Inhibition,UTR2; antagonist mode,−7%
same,% Inhibition,CCR4,2%
same,miRNA regulation,[1],upregulate tumor suppressor miRNAs and downregulate onco-miRNAs
same,% Activity,P2RY4,−1%
same,% Activity,GLP2R,1%
